ChEMBL document CHEMBL1140445, “Design, synthesis, and preliminary pharmacological evaluation of a set of small molecules that directly activate gi proteins” (J Med Chem, 2005)

Assays:
Format in all cases: functional
[1] = biological target: T1, Guanine nucleotide-binding protein G(i) subunit alpha-1 (Homo sapiens, UniProt P63096); assay: Concentration required to stimulate binding of [35S]GTP-gamma-S, with G alpha i1
Summary of the method: (§1)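 His-tagged recombinant Gαi subunits were expressed in E. coli BL21/DE3 and purified by IMAC. 3 pmol of subunit, native or in lipid vesicles, was incubated 30 min at 30 °C with 0.1 μM [35S]GTPγS in 50 mM Hepes-NaOH, 1 mM EDTA, 1 mM DTT and 100 μM MgSO4. The reaction was stopped with ice-cold buffer and filtered on cellulose nitrate. EC50 came from 1×10^-7 to 1×10^-4 M (eight concentrations).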

[2] = biological target: T2, Guanine nucleotide-binding protein G(o) subunit alpha (Homo sapiens, UniProt P09471); assay: Percent stimulation of [35S]GTP-gamma-S, binding to G alpha o1 at 5E-5 M of basal for 30 minutes
Summary of the method: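 With Gαo (3 pmol recombinant His-tagged subunit, native or vesicle-reconstituted), binding of 0.1 μM [35S]GTPγS was measured during 30 min at 20 °C with compound at 5×10^-5 M, in Hepes-NaOH buffer with EDTA, DTT and 100 μM MgSO4. Samples were filtered on cellulose nitrate, and the value is percent of basal binding.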
Target sequence in this assay (P09471 2-354 limits assumed): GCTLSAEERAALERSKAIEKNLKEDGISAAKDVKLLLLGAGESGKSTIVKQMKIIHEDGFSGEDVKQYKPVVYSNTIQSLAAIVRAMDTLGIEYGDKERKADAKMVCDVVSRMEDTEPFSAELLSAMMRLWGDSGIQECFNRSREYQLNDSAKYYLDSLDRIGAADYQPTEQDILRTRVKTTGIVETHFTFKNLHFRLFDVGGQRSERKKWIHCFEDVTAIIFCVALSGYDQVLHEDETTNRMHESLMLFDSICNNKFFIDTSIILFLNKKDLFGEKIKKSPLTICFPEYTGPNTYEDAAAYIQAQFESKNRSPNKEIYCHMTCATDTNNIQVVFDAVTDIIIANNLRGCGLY

[3] = biological target: T3, Guanine nucleotide-binding protein G(i) subunit alpha-3 (Homo sapiens, UniProt P08754); assay: Concentration required to stimulate binding of [35S]GTP-gamma-S, with G alpha i3; summary of the method: as §1
[4] = biological target: T1, Guanine nucleotide-binding protein G(i) subunit alpha-1; assay: Percent stimulation of [35S]GTP-gamma-S, binding to G alpha i1 at 5E-5 M of basal for 30 minutes
Summary of the method: (§2)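 Recombinant His-tagged Gαi subunit (3 pmol, native or in lipid vesicles) was incubated with compound at 5×10^-5 M and 0.1 μM [35S]GTPγS, 30 min at 30 °C, in 50 mM Hepes-NaOH, 1 mM EDTA, 1 mM DTT, 100 μM MgSO4. Filter-bound GTPγS after ice-cold stop and cellulose-nitrate filtration is expressed as percent of basal.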

[5] = biological target: T2, Guanine nucleotide-binding protein G(o) subunit alpha; assay: Concentration required to stimulate binding of [35S]GTP-gamma-S, with G alpha o1
Summary of the method: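 Gαo: His-tagged recombinant subunit from E. coli BL21/DE3, IMAC-purified. 3 pmol, native or vesicle-reconstituted, incubated 30 min at 20 °C with 0.1 μM [35S]GTPγS in Hepes-NaOH/EDTA/DTT/100 μM MgSO4 mix. The reaction was stopped with ice-cold Tris/MgCl2/NaCl buffer, filtered on cellulose nitrate and washed. EC50 was derived from eight concentrations spanning 1×10^-7 to 1×10^-4 M.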
Target sequence in this assay (P09471 whole entry): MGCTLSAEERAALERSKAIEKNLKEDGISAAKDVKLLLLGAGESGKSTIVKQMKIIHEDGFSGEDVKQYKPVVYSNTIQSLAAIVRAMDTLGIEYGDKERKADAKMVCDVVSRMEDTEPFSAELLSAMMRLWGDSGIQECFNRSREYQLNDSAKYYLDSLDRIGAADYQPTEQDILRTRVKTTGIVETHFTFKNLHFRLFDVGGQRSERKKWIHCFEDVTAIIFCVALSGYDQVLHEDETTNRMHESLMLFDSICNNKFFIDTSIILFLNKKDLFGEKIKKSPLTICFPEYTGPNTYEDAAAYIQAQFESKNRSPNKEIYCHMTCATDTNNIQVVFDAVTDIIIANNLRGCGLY

[6] = biological target: T3, Guanine nucleotide-binding protein G(i) subunit alpha-3; assay: Percent stimulation of [35S]GTP-gamma-S, binding to G alpha i3 at 5E-5 M of basal for 30 minutes; summary of the method: as §2
[7] = biological target: T3, Guanine nucleotide-binding protein G(i) subunit alpha-3; assay: Percent stimulation of [35S]GTP-gamma-S, binding to G alpha i3 at 3E-5 M of basal for 30 minutes

T3 sequence (P08754 whole entry): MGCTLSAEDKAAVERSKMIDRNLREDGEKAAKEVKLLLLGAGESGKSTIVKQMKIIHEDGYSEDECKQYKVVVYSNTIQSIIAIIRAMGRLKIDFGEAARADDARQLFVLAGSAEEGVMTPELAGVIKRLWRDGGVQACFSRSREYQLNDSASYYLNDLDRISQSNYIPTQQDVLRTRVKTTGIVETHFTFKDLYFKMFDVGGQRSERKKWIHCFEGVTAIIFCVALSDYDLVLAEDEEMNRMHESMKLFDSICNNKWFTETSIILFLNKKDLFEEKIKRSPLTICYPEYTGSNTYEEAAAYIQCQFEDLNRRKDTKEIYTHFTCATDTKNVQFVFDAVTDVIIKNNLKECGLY
T1 sequence (P63096 whole entry): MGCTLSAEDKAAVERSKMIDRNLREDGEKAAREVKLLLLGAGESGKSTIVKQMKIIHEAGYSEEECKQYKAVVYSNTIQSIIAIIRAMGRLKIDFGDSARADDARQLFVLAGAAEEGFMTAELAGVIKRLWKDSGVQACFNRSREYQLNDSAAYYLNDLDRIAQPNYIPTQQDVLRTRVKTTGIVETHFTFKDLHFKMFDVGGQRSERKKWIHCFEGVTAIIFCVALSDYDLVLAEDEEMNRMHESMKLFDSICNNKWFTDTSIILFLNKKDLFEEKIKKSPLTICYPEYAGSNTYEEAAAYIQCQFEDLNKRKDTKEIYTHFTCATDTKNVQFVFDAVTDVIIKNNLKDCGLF

Compound | EC50 [1] | Stimulation [2] | EC50 [3] | Stimulation [4] | EC50 [5] | Stimulation [6] | Stimulation [7]
CCCCCCCCCCCCC(=O)N1CCC(C2CCN(C)CC2)CC1 | – | 126% | – | 84% | – | 75% | –
CCCCCCCCCCCCCN1CCC(C2CCN(C)CC2)CC1 | 18.7 µM | 420% | 18.9 µM | 704% | 19.3 µM | 435% | –
CCCCCCCCCCCCCCCN1CCC(C2CCN(C)CC2)CC1 | – | 93% | – | 97% | – | 80% | –
CCCCCCCCCCCCCCC(=O)N1CCC(C2CCN(C)CC2)CC1 | 6 µM | 531% | 17.9 µM | 392% | 34.9 µM | 265% | –
CCCCCCCCCCCCCCC(=O)N1CCC(CCC2CCNCC2)CC1 | 6.6 µM | 724% | 6.3 µM | 845% | 6.1 µM | 1090% | –
CCCCCCCCCCCCCCC(=O)N1CCC(CCC2CCN(C)CC2)CC1 | 20.1 µM | 742% | 6.1 µM | 577% | 12.5 µM | 815% | –
CCCCCCCCCCCCCCCCC(=O)N1CCC(C2CCNCC2)CC1 | 25.4 µM | 920% | 24.4 µM | 612% | 22.6 µM | 424% | –
CCCCCCCCCCCCCCCCC(=O)N1CCC(C2CCN(C)CC2)CC1 | 23 µM | 472% | 23.3 µM | 232% | 21.4 µM | 181% | –
CCCCCCCCCCCCCCC[N+]1(C)CCC(C2CCNCC2)CC1 (stereo not given) | 14.7 µM | 2090% | 16 µM | 1580% | 10.1 µM | 1630% | –
CCCCCCCCCCCCCCCCCN1CCC(C2CCNCC2)CC1 | 35.7 µM | 3480% | 41.5 µM | 5690% | 13.4 µM | 5660% | –
CCCCCCCCCCCCCCCNC(=O)C1CCNCC1 | 6.4 µM | 2270% | 5.9 µM | 973% | 8.2 µM | 986% | –
CCCCCCCCCCCCC(=O)N1CCC(C2CCNCC2)CC1 | 17.6 µM | 1500% | 12.1 µM | 950% | 18.1 µM | 1180% | –
CCCCCCCCCCCCCN1CCC(C2CCNCC2)CC1 | 21.1 µM | 913% | 21.2 µM | 755% | 27.1 µM | 406% | –
CCCCCCCCCCCCCCC(=O)N1CCN(N)CC1 | 28.6 µM | 194% | 24.6 µM | 173% | 374 µM | 211% | –
CCCCCCCCCCCCCCCCCN1CCC(C2CCN(C)CC2)CC1 | – | 99% | – | 81% | – | 97% | –
COc1ccccc1CN1CCC(C2CCNCC2)CC1 | – | 129% | 38.8 µM | 60% | – | 391% | –
CCCCCCCCCCCCCCC(=O)N1CCC(C2CCNCC2)CC1 | 8.6 µM | 2390% | 9.3 µM | 1540% | 5.6 µM | 1560% | –
CCCCCCCCCCCCCNC1CCNCC1 | 36.4 µM | 2350% | 18.8 µM | 1480% | 25.5 µM | 2000% | –
CCCCCCCCCCCCCCC(=O)NC1CCNCC1 | 50.2 µM | 1370% | 34.3 µM | 1270% | 22.7 µM | 1290% | –
CCCCCCCCCCCCNC(=O)C(N)CCCCN (stereo not given) | 47.9 µM | 2510% | 43.9 µM | 900% | 28.8 µM | 1030% | –
CCCCCCCCCCCCCCCN1CCC(NC2CCNCC2)CC1 | 32.4 µM | 3040% | 14.4 µM | 1540% | 13.5 µM | 2280% | –
CCCCCCCCCCCCCCC(=O)NN1CCNCC1 | 38.5 µM | 4640% | 24.9 µM | 2320% | 23.4 µM | 3690% | –

Other lines, results leading:

EC50 [1] | Stimulation [2] | EC50 [3] | Stimulation [4] | EC50 [5] | Stimulation [6] | Stimulation [7] | Compound
18.4 µM | 3350% | 19 µM | 2630% | 16.9 µM | 2720% | – | CCCCCCCCCCCCCCCNC(=O)C1CCN(CCN)CC1
6.5 µM | 2870% | 6.5 µM | 2330% | 3.7 µM | 2820% | – | CCCCCCCCCCCCCCCN1CCN(N)CC1
8.6 µM | 3600% | 9.3 µM | 3290% | 5.5 µM | 3240% | – | CCCCCCCCCCCCCCCNC(=O)C1CCN(CCNC=O)CC1
11.8 µM | 3830% | 11.2 µM | 3370% | 13.3 µM | 3440% | – | CCCCCCCCCCCCCCCNC1CCNCC1
– | 132% | – | 86% | – | 102% | – | CCCCCCCCCCCCCCCN1CCC(CCC2CCN(C)CC2)CC1
19.1 µM | 1810% | 18.7 µM | 1510% | 6.2 µM | 1640% | – | CCCCCCCCCCCCCCCN1CCC(C2CCNCC2)CC1
451 µM | 5010% | 8050 µM | 2460% | 10.5 µM | 2400% | – | CCCCCCCCCCCCCCCN1CCC(CCC2CCNCC2)CC1
17.8 µM | 942% | 23 µM | 825% | 24.3 µM | 815% | – | CCCCCCCCCCCCCCCNCC1CCN(CCN)CC1
15.9 µM | 5580% | 19 µM | 5060% | 6.1 µM | – | 5720% | CCCCCCCCCCCCCCCNN1CCNCC1
25.5 µM | 1280% | 25.1 µM | 1050% | 25.8 µM | 1070% | – | CCCCCCCCCCCCCCC(=O)N1CCC(N)CC1
10.6 µM | 4160% | 11.4 µM | 2460% | 12.4 µM | 1930% | – | CCCCCCCCCCCCCCCNCC1CCNCC1
22.1 µM | 6890% | 27.6 µM | 3350% | 23 µM | 3780% | – | CCCCCCCCCCCCCCCN1CCC(N)CC1
